Experiments:
[1] = target: T1, Prostaglandin G/H synthase 1 (Ovis aries) (UniProt P05979); assay: Inhibition of ovine COX1 at 10 uM
T1 sequence (whole entry): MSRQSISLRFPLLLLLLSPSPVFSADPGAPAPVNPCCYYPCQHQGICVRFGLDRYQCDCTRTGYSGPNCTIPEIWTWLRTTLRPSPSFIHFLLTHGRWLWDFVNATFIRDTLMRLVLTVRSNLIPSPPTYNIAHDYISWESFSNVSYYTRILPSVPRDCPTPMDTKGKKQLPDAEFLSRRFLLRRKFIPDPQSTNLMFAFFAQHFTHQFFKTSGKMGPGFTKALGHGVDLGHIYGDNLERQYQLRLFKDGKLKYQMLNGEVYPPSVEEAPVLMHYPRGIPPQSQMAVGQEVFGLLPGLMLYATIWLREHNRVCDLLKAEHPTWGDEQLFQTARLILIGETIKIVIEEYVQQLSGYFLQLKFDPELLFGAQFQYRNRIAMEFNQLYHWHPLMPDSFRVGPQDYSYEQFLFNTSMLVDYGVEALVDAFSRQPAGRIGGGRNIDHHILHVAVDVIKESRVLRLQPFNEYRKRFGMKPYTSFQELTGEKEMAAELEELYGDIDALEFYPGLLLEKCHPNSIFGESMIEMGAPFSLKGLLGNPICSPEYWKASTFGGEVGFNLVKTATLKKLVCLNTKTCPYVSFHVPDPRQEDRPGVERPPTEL
Procedure, shortened: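 Ovine COX-1 enzyme assay in 96-well format following a standard procedure. Compounds were tested at a single concentration of 10^-5 M, in duplicate. Results are expressed as % inhibition.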

[2] = target: T2, Prostaglandin G/H synthase 1 (Ovis aries, UniProt P05979); assay: Inhibition of ovine COX1
T2 sequence (P05979 whole entry): T1 sequence (whole entry)

[3] = target: T3, Prostaglandin G/H synthase 2 (Ovis aries, UniProt P79208); assay: Inhibition of ovine COX2
T3 sequence (P79208 whole entry): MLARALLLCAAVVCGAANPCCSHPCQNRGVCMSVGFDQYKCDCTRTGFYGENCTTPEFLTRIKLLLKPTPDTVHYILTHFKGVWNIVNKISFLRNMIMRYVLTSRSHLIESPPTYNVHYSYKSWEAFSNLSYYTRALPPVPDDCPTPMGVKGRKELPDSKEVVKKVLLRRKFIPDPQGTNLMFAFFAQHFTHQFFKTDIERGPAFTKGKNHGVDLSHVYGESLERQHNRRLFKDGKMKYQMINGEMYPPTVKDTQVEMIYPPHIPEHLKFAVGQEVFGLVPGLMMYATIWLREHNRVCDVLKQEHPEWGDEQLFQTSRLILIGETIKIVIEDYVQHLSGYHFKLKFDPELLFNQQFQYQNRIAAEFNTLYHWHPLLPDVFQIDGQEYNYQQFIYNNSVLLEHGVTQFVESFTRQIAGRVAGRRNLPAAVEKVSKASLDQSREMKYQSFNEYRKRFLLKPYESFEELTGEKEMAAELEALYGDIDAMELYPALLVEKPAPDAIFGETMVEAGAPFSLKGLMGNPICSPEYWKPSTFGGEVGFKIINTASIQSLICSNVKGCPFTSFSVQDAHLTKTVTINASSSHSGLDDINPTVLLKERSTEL

inhibition [1]	IC50 [2]	IC50 [3]	Compound
96%			CC(C)Cc1ccc(C(C)C(=O)O)cc1 (configuration not stated)
34%	> 10 µM	> 10 µM	CCSC[C@@H]1C[C@](C)(O)C[C@H](c2ccc([N+](=O)[O-])cc2)O1
34%	> 10 µM	> 10 µM	CCSC[C@@H]1C[C@](C)(O)C[C@H](c2ccc(Cl)cc2)O1

More lines, now with the values behind:

Compound	inhibition [1]	IC50 [2]	IC50 [3]
CCSC[C@@H]1C[C@](C)(O)C[C@H](c2ccc(F)cc2)O1	42%	> 10 µM	< 1 µM
C[C@]1(O)C[C@@H](CSC#N)O[C@@H](c2ccc(F)cc2)C1	34%	> 10 µM	1 µM
C[C@]1(O)C[C@@H](CSC#N)O[C@@H](c2ccc([N+](=O)[O-])cc2)C1	29%	> 10 µM	> 10 µM
CCSC[C@@H]1C[C@](C)(O)C[C@H](c2ccc(Br)cc2)O1	24%	> 10 µM	> 10 µM
C[C@]1(O)C[C@@H](CSC#N)O[C@@H](c2ccc(Br)cc2)C1	32%	> 10 µM	> 10 µM

Reference: ChEMBL document CHEMBL1138571, “Design, synthesis and evaluation of tetrahydropyran based COX-1/-2 inhibitors” (Eur J Med Chem, 2009)
